Data taken from ChEMBL document CHEMBL1153060, “Part 1: Structure-Activity Relationship (SAR) investigations of fused pyrazoles as potent, selective and orally available inhibitors of p38alpha mitogen-activated protein kinase” (Bioorg Med Chem Lett, 2009).
Values after ≈ are worked out from the molar mass of the structure shown.

Tests used:
[1] = molecular target: Mitogen-activated protein kinase 14 (Homo sapiens, UniProt Q16539); assay: Inhibition of human recombinant p38alpha assessed as phosphorylation of ATF2 by scintillation proximity assay
THP-1 = assay: Inhibition of LPS-induced TNFalpha release in human THP1 cells after 3 hrs; format: functional, cell-based; conditions: THP-1, 3 h
Outline: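 THP1 cell line challenged with LPS, with TNFα secretion as read-out. IC50 is the mean of at least three independent dose–response curves, or of two where flagged.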

Blood = assay: Inhibition of TNF-alpha-stimulated IL8 production in human whole blood incubated for 1 hr before TNFalpha challenge measured after 16 to 18 hrs; format: functional, tissue-based
Outline: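 Human whole blood diluted to 50% and stimulated with TNFα, with IL-8 secretion as read-out. IC50 is the mean of at least three independent dose–response curves, or of two where flagged.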

[2] = Half life in Sprague-Dawley rat at 2 mg/kg, iv; format: ADME, organism-based; parameters: dose 2 mg/kg, route intravenous; conditions: in vivo
Outline: (§1)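 Male Sprague–Dawley rats given 2.0 mg/kg iv (in DMSO) or 2.0 mg/kg po. Values are the mean of three rats. Reported parameters are CL, Vdss, t1/2, AUC(0-inf) and oral F.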

[3] = AUC (0 to infinity) in Sprague-Dawley rat at 2 mg/kg, po; format: ADME, organism-based; parameters: time infinity, dose 2 mg/kg, route oral; conditions: plasma; outline: as §1
[4] = Volume of distribution at steady state in Sprague-Dawley rat at 2 mg/kg, iv; format: ADME, organism-based; parameters: dose 2 mg/kg, route intravenous; conditions: in vivo, read-out: Vdss; outline: as §1
[5] = Clearance in Sprague-Dawley rat at 2 mg/kg, iv; format: ADME, organism-based; parameters: dose 2 mg/kg, route intravenous; conditions: in vivo; outline: as §1
[6] = Oral bioavailability in Sprague-Dawley rat at 2 mg/kg; format: ADME, organism-based; conditions: in vivo; outline: as §1
[7] = Solubility in simulated intestinal fluid; format: physicochemical
[8] = Solubility in phosphate buffered saline; format: physicochemical
[9] = Solubility in 0.01N HCl; format: physicochemical

Sequence of Mitogen-activated protein kinase 14 (Q16539 whole entry): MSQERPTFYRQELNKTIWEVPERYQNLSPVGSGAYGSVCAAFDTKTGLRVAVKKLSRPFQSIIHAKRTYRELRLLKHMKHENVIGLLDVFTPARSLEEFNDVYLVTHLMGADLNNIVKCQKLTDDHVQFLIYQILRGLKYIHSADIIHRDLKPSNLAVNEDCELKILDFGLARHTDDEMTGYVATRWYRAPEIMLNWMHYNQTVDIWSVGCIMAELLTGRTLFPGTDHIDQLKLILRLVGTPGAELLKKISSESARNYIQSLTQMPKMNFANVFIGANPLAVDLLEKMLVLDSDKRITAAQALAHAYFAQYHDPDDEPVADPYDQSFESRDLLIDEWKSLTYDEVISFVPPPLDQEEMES

`Cc1ccc(C(=O)NC2CC2)cc1Nc1cc(=O)n(C)c2c1cnn2-c1cc(F)ccc1F` showed an IC50 [1] of 2.9 nM, an IC50 (THP-1) of 1 nM and an IC50 (Blood) of 2.5 nM.

For `CCn1c(=O)cc(Nc2cc(C(=O)NC3CC3)ccc2Cl)c2cnn(-c3ccc(F)cc3F)c21`, the half-life [2] was 3.4 h, the AUC(0-inf) [3] was 776 ng·h/mL and the IC50 [1] was 1.1 nM. It also gave a Vd [4] of 1.5 L/kg, an IC50 (THP-1) of 0.67 nM and a clearance [5] of 7 mL/min/kg. The bioavailability [6] was 16% and the IC50 (Blood) was 1.3 nM.

`Cc1ccncc1Nc1cc(=O)n(C)c2c1cnn2-c1cc(F)ccc1F` showed an IC50 [1] of 444 nM, an IC50 (THP-1) of 208 nM and an IC50 (Blood) of 403 nM.

With `Cn1c(=O)cc(Nc2ccc(F)cc2F)c2cnn(-c3ccc(F)cc3F)c21` the IC50 [1] was over 1000 nM, the IC50 (THP-1) was 937 nM and the IC50 (Blood) was over 2500 nM.

`CCn1c(=O)cc(Nc2cc(C(=O)NC3CC3)ccc2Cl)c2cnn(-c3ccc(F)cc3)c21` gave a half-life [2] of 3.7 h, an AUC(0-inf) [3] of 2290 ng·h/mL and an IC50 [1] of 1.2 nM. The Vd [4] was 1.8 L/kg, the IC50 (THP-1) was 1 nM and the clearance [5] was 6.83 mL/min/kg. The bioavailability [6] was 45% and the IC50 (Blood) was 0.93 nM.

Compound `CCn1c(=O)cc(Oc2cc(C(=O)NC3CC3)ccc2C)c2cnn(-c3ccc(F)cc3)c21` has a half-life [2] of 3.2 h, an AUC(0-inf) [3] of 1500 ng·h/mL and an IC50 [1] of 4 nM. The Vd [4] was 1.1 L/kg, the IC50 (THP-1) was 1.8 nM and the clearance [5] was 4.5 mL/min/kg. It also gave a bioavailability [6] of 41% and an IC50 (Blood) of 13 nM.

Compound `Cn1c(=O)cc(Nc2ccc(F)cc2)c2cnn(-c3c(F)cccc3F)c21` has an IC50 [1] of over 1000 nM, an IC50 (THP-1) of 546 nM and an IC50 (Blood) of over 833 nM.

Compound `Cc1ccc(C(=O)NC2CC2)cc1Oc1cc(=O)n(C)c2c1cnn2-c1c(F)cccc1F` has a half-life [2] of 2.3 h, an AUC(0-inf) [3] of 244 ng·h/mL and an IC50 [1] of 1.4 nM. The Vd [4] was 1.3 L/kg, the IC50 (THP-1) was 1 nM and the clearance [5] was 10.5 mL/min/kg. The bioavailability [6] was 7% and the IC50 (Blood) was 2.6 nM.

In the case of `CONC(=O)c1ccc(C)c(Nc2cc(=O)n(C)c3c2cnn3-c2ccc(F)cc2F)c1`, the half-life [2] is reported as 3.3 h, the AUC(0-inf) [3] is reported as 120 ng·h/mL and the IC50 [1] is reported as 1.1 nM. The Vd [4] was 1.7 L/kg, the IC50 (THP-1) was 1.1 nM and the clearance [5] was 43.3 mL/min/kg. The bioavailability [6] was 15% and the IC50 (Blood) was 1.4 nM.

For `Cn1c(=O)cc(Nc2cc(C(=O)NC3CC3)ccc2Cl)c2cnn(-c3c(F)cccc3F)c21`, the half-life [2] was 3.4 h, the AUC(0-inf) [3] was 139 ng·h/mL and the IC50 [1] was 1.1 nM. For the same compound, the Vd [4] was 1.9 L/kg, the IC50 (THP-1) was 0.62 nM and the clearance [5] was 21.7 mL/min/kg. It also gave a bioavailability [6] of 9% and an IC50 (Blood) of 1.5 nM.

With `Cc1ccc(C(=O)NC2CC2)cc1Oc1cc(=O)n(C)c2c1cnn2-c1cc(F)ccc1F` the IC50 [1] was 6.1 nM, the IC50 (THP-1) was 5 nM and the IC50 (Blood) was 16 nM.

In the case of `Cn1c(=O)cc(Nc2cc(C(=O)NC3CC3)ccc2Cl)c2cnn(-c3cc(F)ccc3F)c21`, the half-life [2] is reported as 2.1 h, the AUC(0-inf) [3] is reported as 2160 ng·h/mL and the solubility [7] is reported as 35.2 µg/mL (≈ 74.9 µM). It also gave an IC50 [1] of 1.1 nM, a Vd [4] of 1.2 L/kg and an IC50 (THP-1) of 1.1 nM. For the same compound, the clearance [5] was 8.67 mL/min/kg, the bioavailability [6] was 56% and the IC50 (Blood) was 1.9 nM. It also gave a solubility [8] of 24.9 µg/mL (≈ 53 µM) and a solubility [9] of 28.6 µg/mL (≈ 60.9 µM).

`Cc1ccc(C(=O)NC2CC2)cc1Oc1cc(=O)n(C)c2c1cnn2-c1cccc(F)c1` gave an IC50 [1] of 8.5 nM, an IC50 (THP-1) of 12 nM and an IC50 (Blood) of 29 nM.

`Cn1c(=O)cc(Oc2cc(C(=O)NC3CC3)ccc2Cl)c2cnn(-c3cc(F)ccc3F)c21` showed a solubility [7] of 49 µg/mL (≈ 104 µM), an IC50 [1] of 3.3 nM and an IC50 (THP-1) of 14 nM. For the same compound, the IC50 (Blood) was 79 nM, the solubility [8] was 14.7 µg/mL (≈ 31.2 µM) and the solubility [9] was 24.8 µg/mL (≈ 52.7 µM).
